Experimental data of several laboratories.
Each line is one published result; the experiments were not run side by side.
CDK4: Cyclin-dependent kinase 4 (CDK4, Homo sapiens, UniProt P11802)
CHRM2: Muscarinic acetylcholine receptor M2 (CHRM2, Homo sapiens, UniProt P08172)
KRAS G12D: GTPase KRas (KRAS, Homo sapiens, UniProt P01116, G12D)
Chymotrypsinogen A: Chymotrypsinogen A (Bos taurus, UniProt P00766)
Flap endonuclease 1: Flap endonuclease 1 (Homo sapiens, UniProt P39748)

The IC50 of CCOC(=O)[C@H]1Cc2c(cc([N+](=O)[O-])cc2[N+](=O)[O-])[C@@H](O)[C@@]12C(=O)Nc1ccc(C)cc12 is reported as 0.91 µM (CDK4; cell-free assay; inhibitor; TR-FRET).
COc1cc(C(=O)N2CC[C@@H](O)[C@@H](N)C2)cc2nc(-c3cc4ccccc4n3CC3CC3)n(C)c12 has an IC50 of > 15.8 µM (CHRM2; calcium signal; antagonist; fluorescence).
C=CC(C)(C)c1cc(/C=C/C(=O)c2ccc(O)cc2)c(OC)cc1O gave an IC50 of > 333 µM (Protein arginine N-methyltransferase 1 (Prmt1, Rattus norvegicus, UniProt Q63009); enzyme activity; inhibitor).
CCOC(=O)[C@H]1Cc2c(cc([N+](=O)[O-])cc2[N+](=O)[O-])[C@@H](O)[C@@]12C(=O)Nc1ccc(Br)cc12 gave an IC50 of 0.32 µM (CDK4; cell-free assay; inhibitor; TR-FRET).
CC[C@H](C)[C@@H]1NC(=O)[C@H](Cc2ccc(-c3ccccc3)cc2)NC(=O)[C@H](CC(C)C)NC(=O)[C@@H]2CCCN2C(=O)[C@@H](NC(=O)[C@H](CCCNC(=N)N)NC(=O)[C@H](CCCNC(=N)N)NC(C)=O)CSSC[C@@H](C(=O)N[C@@H](CCCNC(=N)N)C(=O)N[C@@H](CCCNC(=N)N)C(N)=O)NC(=O)[C@H](Cc2ccc(Cl)cc2)NC(=O)[C@@H]2C[C@@H](OCC(=O)O)CN2C(=O)[C@H](CC(=O)O)NC(=O)[C@H](Cc2ccc(O)cc2)NC(=O)[C@H](CO)NC1=O gave an IC50 of 0.033 µM (KRAS G12D; enzyme activity; inhibitor; TR-FRET).
O=c1oc(-c2ccccc2)ns1 gave an IC50 of 10 µM (Chymotrypsinogen A; enzyme activity; inhibitor).
With CC[C@H](C)[C@@H]1NC(=O)[C@H](Cc2ccc(-c3ccccc3)cc2)NC(=O)[C@H](CC2CCCCC2)NC(=O)[C@@H]2[C@@H](c3ccccc3)CCN2C(=O)[C@@H](NC(=O)[C@H](CCCNC(=N)N)NC(=O)[C@H](CCCNC(=N)N)NC(C)=O)CSSC[C@@H](C(=O)N[C@@H](CCCNC(=N)N)C(=O)N[C@@H](CCCNC(=N)N)C(N)=O)NC(=O)[C@H](C(C)C)NC(=O)[C@@H]2CCCN2C(=O)[C@H](CC(=O)O)NC(=O)[C@H](Cc2ccc(O)cc2)NC(=O)[C@H](CO)NC1=O the IC50 was 0.02 µM (KRAS G12D; enzyme activity; inhibitor; TR-FRET).
For Cc1[nH]ncc1-c1cc2nc([C@@H]3CC4CCN3CC4)[nH]c(=O)c2s1, the IC50 was 0.00175 µM (Cell division cycle 7-related protein kinase (CDC7, Homo sapiens, UniProt O00311); enzyme activity; inhibitor).
CCOC(=O)[C@H]1Cc2c(cc([N+](=O)[O-])cc2[N+](=O)[O-])[C@@H](O)[C@@]12C(=O)Nc1ccc(Cl)cc12 gave an IC50 of 0.78 µM (CDK4; cell-free assay; inhibitor; TR-FRET).
With CN1CCC(=C2c3ccccc3CCc3cccnc32)CC1 the IC50 was 0.064 µM (CHRM2; ligand displacement; radioligand).
CC(C)C[C@H](NC(=O)[C@H](Cc1ccccc1)NC(=O)c1cnccn1)B(O)O gave an IC50 of 11.9 µM (GZMA (Homo sapiens, UniProt P12544); enzyme activity; inhibitor).
For c1ccc(-c2c[nH]c3ncnc(N4CCOCC4)c23)cc1, the IC50 was 0.127 µM (Serine/threonine-protein kinase 3 (STK3, Homo sapiens, UniProt Q13188); enzyme activity; inhibitor; ADP detection).
The IC50 of CCOC(=O)[C@H]1Cc2c(cc([N+](=O)[O-])cc2[N+](=O)[O-])[C@@H](O)[C@@]12C(=O)Nc1cc(Br)ccc12 is reported as 1.1 µM (CDK4; cell-free assay; inhibitor; TR-FRET).
For [O]=[Sb]([OH])([OH])[c]1ccccc1, the IC50 was 160 µM (Flap endonuclease 1; enzyme activity; inhibitor; fluorescence; with preincubation).
With CC(C)C[C@H](NC(=O)[C@H](Cc1ccccc1)NC(=O)[C@H](Cc1ccc(O)cc1)NC(=O)CNC(=O)[C@H](CCCCN)NC(=O)[C@H](CO)NC(=O)[C@H](CCC(N)=O)NC(=O)CNC(=O)[C@@H](NC(=O)[C@H](CO)NC(=O)[C@@H]1CCCN1C(=O)[C@H](CO)NC(=O)[C@H](CCC(N)=O)NC(=O)[C@H](Cc1ccc(O)cc1)NC(=O)[C@H](CCC(=O)O)NC(=O)[C@H](C)NC(=O)[C@H](CCCCN)NC(=O)[C@@H](N)Cc1ccccc1)C(C)C)C(=O)N[C@@H](Cc1ccccc1)C(=O)N[C@@H](CCCNC(=N)N)C(=O)N1CCC[C@H]1C(=O)N[C@@H](CCCNC(=N)N)C(=O)N[C@@H](CC(N)=O)C(N)=O the IC50 was 2.51e-05 µM (Neuromedin-U receptor 1 (Mus musculus, UniProt O55040); ligand displacement; radioligand).
For CC[C@H](C)[C@@H]1NC(=O)[C@H](Cc2ccc(-c3ccccc3)cc2)NC(=O)[C@H](CC(C)C)NC(=O)[C@@H]2CCCN2C(=O)[C@@H](NC(=O)[C@H](CCCNC(=N)N)NC(=O)[C@H](CCCNC(=N)N)NC(C)=O)CSSC[C@@H](C(=O)N[C@@H](CCCNC(=N)N)C(=O)N[C@@H](CCCNC(=N)N)C(N)=O)NC(=O)[C@H](C(C)C)NC(=O)[C@@H]2CC[C@H](c3ccccc3)N2C(=O)[C@H](CC(=O)O)NC(=O)[C@H](Cc2ccc(O)cc2)NC(=O)[C@H](CO)NC1=O, the IC50 was 0.094 µM (KRAS G12D; enzyme activity; inhibitor; TR-FRET).
With O=C(O)c1cc[c]([Sb](=[O])([OH])[OH])cc1[N+](=O)[O-] the IC50 was 0.66 µM (Flap endonuclease 1; enzyme activity; inhibitor; with preincubation).
For O=c1oc(-c2cccc(F)c2)ns1, the IC50 was 2.67 µM (Chymotrypsinogen A; enzyme activity; inhibitor).
CCOC(=O)[C@H]1Cc2c(cc([N+](=O)[O-])cc2[N+](=O)[O-])[C@@H](O)[C@@]12C(=O)Nc1cccc(Br)c12 gave an IC50 of 2.9 µM (CDK4; cell-free assay; inhibitor; TR-FRET).
O=C(Nc1cc[c]([Sb](=[O])([OH])[OH])cc1)c1ccccc1 has an IC50 of 12 µM (Flap endonuclease 1; enzyme activity; inhibitor; with preincubation).
The IC50 of CCOC(=O)[C@H]1Cc2c(cc([N+](=O)[O-])cc2[N+](=O)[O-])[C@@H](O)[C@@]12C(=O)Nc1c(F)cccc12 is reported as 0.99 µM (CDK4; cell-free assay; inhibitor; TR-FRET).
CCOC(=O)CCCc1cc[c]([Sb](=[O])([OH])[OH])cc1 gave an IC50 of 1.7 µM (Flap endonuclease 1; enzyme activity; inhibitor; with preincubation).
O=C1C(=O)N(Cc2cc3ccccc3s2)c2ccc(I)cc21 gave an IC50 of 1000 µM (Chymotrypsinogen A; enzyme activity; inhibitor).
